Experimental data published in ChEMBL document CHEMBL1944524, “Synthesis and structure-activity relationship of 5-pyridazin-3-one phenoxypiperidines as potent, selective histamine H(3) receptor inverse agonists” (Bioorg Med Chem Lett, 2012).

Assays:
Histamine H3 receptor [1] = target: Histamine H3 receptor (Rattus norvegicus, UniProt Q9QYN8); assay: Displacement of [3H]N-alpha-methylhistamine from rat histamine H3 receptor expressed in CHO cells; format: cell-based
[2] = Oral bioavailability in rat; format: ADME, organism-based; conditions: in vivo
Outline: (§1)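 Rat PK study, dosed 1 mg/kg iv plus 10 or 5 mg/kg po. iv vehicle 3% DMSO, 30% solutol, 67% phosphate buffered saline; oral vehicle 50% Tween 80, 40% propylene carbonate, 10% propylene glycol.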

Histamine H3 receptor [3] = target: Histamine H3 receptor (Homo sapiens, UniProt Q9Y5N1); assay: Displacement of [3H]N-alpha-methylhistamine from human histamine H3 receptor expressed in CHO cells; format: cell-based
[4] = Half life in human liver microsomes; format: ADME, Microsome
Outline: (§2)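 Stability in liver microsomes from rat, dog or human; half-life (min) determined.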

[5] = Half life in rat liver microsomes; format: ADME, Microsome; outline: as §2
[6] = Half life in dog liver microsomes; format: ADME, Canis lupus familiaris, Microsome; outline: as §2
[7] = Inhibition of cytochrome P450; format: ADME
Outline: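 CYP inhibition assessed against 5 CYP isoforms; IC50 determined.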

[8] = Cmax in po dosed rat; format: ADME, organism-based; design: route oral; conditions: in vivo
[9] = AUC in po dosed rat; format: ADME, organism-based; conditions: plasma
Rattus norvegicus [10] = assay: Cmax in po dosed rat assessed as 5-[4-(1-cyclobutyl-piperidin-4-yloxy)-phenyl]-6-methyl-2H-pyridazin-3-one level; format: ADME, organism-based; design: route oral; conditions: in vivo
Rattus norvegicus [11] = assay: AUC in po dosed rat assessed as 5-[4-(1-cyclobutyl-piperidin-4-yloxy)-phenyl]-6-methyl-2H-pyridazin-3-one level; format: ADME, organism-based, Plasma; conditions: in vivo
[12] = Half life in rat at 1 mg/kg, iv; format: ADME, organism-based; design: dose 1 mg/kg, route intravenous; conditions: in vivo; outline: as §1
[13] = Volume of distribution in rat at 1 mg/kg, iv; format: ADME, organism-based; design: dose 1 mg/kg, route intravenous; conditions: in vivo; outline: as §1
[14] = Clearance in rat at 1 mg/kg, iv; format: ADME, organism-based; design: dose 1 mg/kg, route intravenous; conditions: in vivo; outline: as §1
[15] = Ratio of drug level in brain to plasma in rat at 10 mg/kg, ip after 6 hrs; format: ADME, organism-based; design: dose 10 mg/kg, route intraperitoneal; conditions: read-out: BPR
Outline: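 Brain and plasma levels measured in rat 6 h after a 10 mg/kg ip dose; value is brain/plasma ratio.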

[16] = Cmax in rat at 5 mg/kg, po; format: ADME, organism-based; design: dose 5 mg/kg, route oral; conditions: in vivo; outline: as §1
[17] = Tmax in rat at 5 mg/kg, po; format: ADME, organism-based; design: dose 5 mg/kg, route oral; conditions: in vivo; outline: as §1
[18] = Oral bioavailability in rat at 5 mg/kg; format: ADME, organism-based; conditions: in vivo; outline: as §1
[19] = AUC in rat at 5 mg/kg, po; format: ADME, organism-based; design: dose 5 mg/kg, route oral; conditions: plasma; outline: as §1
[20] = target: Histamine H1 receptor (Homo sapiens) (UniProt P35367); assay: Inhibition of human histamine H1 receptor at 10 uM
Outline: (§3)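 Selectivity screen against human H1, H2 and H4 receptors; percent inhibition at 10 µM.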

[21] = target: Histamine H2 receptor (Homo sapiens) (UniProt P25021); assay: Inhibition of human histamine H2 receptor at 10 uM; outline: as §3
[22] = target: Histamine H4 receptor (Homo sapiens) (UniProt Q9H3N8); assay: Inhibition of human histamine H4 receptor at 10 uM; outline: as §3
[23] = target: T1, Muscarinic acetylcholine receptor M2 (Homo sapiens, UniProt P08172); assay: Inhibition of muscarinic M2 receptor
T1 sequence (P08172 whole entry): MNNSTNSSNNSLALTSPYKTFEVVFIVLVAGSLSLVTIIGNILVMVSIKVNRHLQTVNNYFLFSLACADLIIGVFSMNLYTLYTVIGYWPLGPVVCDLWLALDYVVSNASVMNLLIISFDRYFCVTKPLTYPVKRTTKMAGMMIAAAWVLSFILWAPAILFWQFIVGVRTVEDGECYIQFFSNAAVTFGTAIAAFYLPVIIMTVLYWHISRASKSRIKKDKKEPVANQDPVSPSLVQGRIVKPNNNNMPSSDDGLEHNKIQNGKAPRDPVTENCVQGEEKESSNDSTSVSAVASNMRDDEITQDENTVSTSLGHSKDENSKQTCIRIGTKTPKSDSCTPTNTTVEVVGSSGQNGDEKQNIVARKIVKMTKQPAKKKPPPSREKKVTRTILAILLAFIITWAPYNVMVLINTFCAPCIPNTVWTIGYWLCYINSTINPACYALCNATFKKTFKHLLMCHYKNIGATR

Sequence of Histamine H3 receptor (Homo sapiens, UniProt Q9Y5N1) (Q9Y5N1 whole entry): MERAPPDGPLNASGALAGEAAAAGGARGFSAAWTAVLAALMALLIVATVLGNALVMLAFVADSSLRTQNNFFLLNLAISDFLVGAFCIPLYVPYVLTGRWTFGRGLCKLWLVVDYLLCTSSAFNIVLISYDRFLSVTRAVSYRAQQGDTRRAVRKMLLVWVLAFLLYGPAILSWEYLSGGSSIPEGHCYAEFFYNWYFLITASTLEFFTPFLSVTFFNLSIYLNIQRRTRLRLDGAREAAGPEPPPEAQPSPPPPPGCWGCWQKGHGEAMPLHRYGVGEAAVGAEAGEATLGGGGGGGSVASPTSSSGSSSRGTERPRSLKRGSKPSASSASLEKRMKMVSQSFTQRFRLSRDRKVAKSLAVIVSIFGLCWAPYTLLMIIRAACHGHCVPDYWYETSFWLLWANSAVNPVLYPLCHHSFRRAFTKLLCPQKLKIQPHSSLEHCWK
Sequence of Histamine H3 receptor (Rattus norvegicus, UniProt Q9QYN8) (Q9QYN8 whole entry): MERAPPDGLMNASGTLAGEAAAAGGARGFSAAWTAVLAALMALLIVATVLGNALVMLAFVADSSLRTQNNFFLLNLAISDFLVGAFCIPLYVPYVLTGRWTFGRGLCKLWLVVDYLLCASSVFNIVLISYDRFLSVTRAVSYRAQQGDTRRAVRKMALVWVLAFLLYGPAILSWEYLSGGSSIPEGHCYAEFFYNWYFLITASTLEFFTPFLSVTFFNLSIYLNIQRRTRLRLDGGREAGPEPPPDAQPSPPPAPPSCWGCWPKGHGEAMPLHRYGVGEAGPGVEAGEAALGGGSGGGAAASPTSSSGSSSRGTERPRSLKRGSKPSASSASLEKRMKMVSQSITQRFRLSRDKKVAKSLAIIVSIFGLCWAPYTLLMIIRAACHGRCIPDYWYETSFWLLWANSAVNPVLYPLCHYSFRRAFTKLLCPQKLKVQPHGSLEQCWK
Sequence of Histamine H4 receptor (Homo sapiens) (Q9H3N8 whole entry): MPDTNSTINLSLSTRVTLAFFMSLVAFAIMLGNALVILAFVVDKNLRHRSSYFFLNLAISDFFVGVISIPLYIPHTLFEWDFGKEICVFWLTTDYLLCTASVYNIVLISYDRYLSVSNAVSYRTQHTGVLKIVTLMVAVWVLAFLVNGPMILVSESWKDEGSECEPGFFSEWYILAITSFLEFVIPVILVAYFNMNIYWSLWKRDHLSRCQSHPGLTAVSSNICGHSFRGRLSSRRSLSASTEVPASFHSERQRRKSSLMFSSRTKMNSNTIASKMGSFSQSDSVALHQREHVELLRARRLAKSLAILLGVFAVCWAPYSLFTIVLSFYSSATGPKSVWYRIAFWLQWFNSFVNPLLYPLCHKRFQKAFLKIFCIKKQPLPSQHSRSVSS
Sequence of Histamine H2 receptor (Homo sapiens) (P25021 whole entry): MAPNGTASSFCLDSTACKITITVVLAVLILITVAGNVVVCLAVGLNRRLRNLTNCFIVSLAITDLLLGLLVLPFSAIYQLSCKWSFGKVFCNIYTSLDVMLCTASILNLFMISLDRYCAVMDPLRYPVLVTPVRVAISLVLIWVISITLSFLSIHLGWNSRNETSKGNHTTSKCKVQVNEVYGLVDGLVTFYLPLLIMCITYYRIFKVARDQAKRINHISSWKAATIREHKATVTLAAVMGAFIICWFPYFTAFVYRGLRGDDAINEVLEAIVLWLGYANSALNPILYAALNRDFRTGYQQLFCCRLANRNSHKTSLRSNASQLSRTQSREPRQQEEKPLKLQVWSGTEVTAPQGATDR
Sequence of Histamine H1 receptor (Homo sapiens) (P35367 whole entry): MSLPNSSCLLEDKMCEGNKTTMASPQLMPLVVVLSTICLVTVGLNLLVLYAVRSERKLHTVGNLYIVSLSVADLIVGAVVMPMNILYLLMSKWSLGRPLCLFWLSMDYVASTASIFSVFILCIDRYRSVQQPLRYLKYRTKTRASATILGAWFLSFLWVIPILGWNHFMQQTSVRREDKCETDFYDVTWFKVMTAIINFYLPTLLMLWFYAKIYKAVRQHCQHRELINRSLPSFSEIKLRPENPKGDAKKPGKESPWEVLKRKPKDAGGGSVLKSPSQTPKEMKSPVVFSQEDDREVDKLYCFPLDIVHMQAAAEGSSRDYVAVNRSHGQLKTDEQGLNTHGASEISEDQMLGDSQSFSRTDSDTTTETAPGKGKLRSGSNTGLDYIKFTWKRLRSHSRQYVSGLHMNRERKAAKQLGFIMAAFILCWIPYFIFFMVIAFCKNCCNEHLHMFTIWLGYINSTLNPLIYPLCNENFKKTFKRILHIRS

What does the source list for `CC1=NNC(=O)CC1c1ccc(OC2CCN(C3CCC3)CC2)cc1` (centres undefined)?
Ki (Histamine H3 receptor [1]): 13 nM; bioavailability [2]: 6%; Ki (Histamine H3 receptor [3]): 15 nM; half-life [4]: > 40 min; half-life [5]: > 40 min; half-life [6]: > 40 min; IC50 [7]: > 30000 nM; Cmax [8]: 73 ng/mL; AUC [9]: 370 ng·h/mL; Cmax (Rattus norvegicus [10]): 34 ng/mL; AUC (Rattus norvegicus [11]): 152 ng·h/mL

What does the source list for `Cc1nn(-c2ccccn2)c(=O)cc1-c1ccc(OC2CCN(C3CCC3)CC2)cc1`?
half-life [12]: 78 min; Vd [13]: 1.4 L/kg; clearance [14]: 13 mL/min/kg; Kp at 6 h [15]: 1.6; Ki (Histamine H3 receptor [1]): 9 nM; Cmax [16]: 287 ng/mL; Tmax [17]: 192 min; bioavailability [18]: 22%; AUC [19]: 1500 ng·h/mL; Ki (Histamine H3 receptor [3]): 3 nM; half-life [4]: > 40 min; half-life [5]: > 40 min; half-life [6]: > 40 min; IC50 [7]: > 30000 nM; inhibition [20]: < 30%; inhibition [21]: < 30%; inhibition [22]: < 30%; IC50 [23]: 340 nM
